How the values were obtained:
[1] = Inhibition of pyroglutamylaminopeptidase at a dose of 16.64 mM relative to 2-Oxo-hexahydro-pyrimidine-4-carboxylic acid; details: 16640 µM
Procedure, shortened: (§1)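 Enzyme purchased commercially, 5.5 units per digestion in pH 8.0 phosphate deblocking buffer (5% glycerol, 5 mM DTT, 10 mM EDTA, N2/Ar-purged). Preincubated 3 min at 37 °C, then substrate plus Leu internal standard added with the inhibitor at the stated level and digested 180 min at 37 °C. Gly-Ile released was quantitated by amino acid analysis. Values are cleavage relative to the uninhibited digest (set to 1.0), from a single experiment.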

[2] = Inhibition of pyroglutamylaminopeptidase at a dose of 8.32 mM relative to Pyrrolidin-2-one-CO-Gly-Ile; details: 8320 µM; procedure, shortened: as §1
[3] = Inhibition of pyroglutamylaminopeptidase at a dose of 8.32 mM relative to 2-Oxo-hexahydro-pyrimidine-4-carboxylic acid; details: 8320 µM; procedure, shortened: as §1
[4] = Inhibition of pyroglutamylaminopeptidase at a dose of 16.64 mM relative to Pyrrolidin-2-one-CO-Gly-Ile; details: 16640 µM; procedure, shortened: as §1
[5] = Inhibition of pyroglutamylaminopeptidase at a dose of 6.51 mM relative to Pyrrolidin-2-one-CO-Gly-Ile; details: 6510 µM; procedure, shortened: as §1
[6] = Inhibition of pyroglutamylaminopeptidase at a dose of 6.51 mM relative to 2-Oxo-hexahydro-pyrimidine-4-carboxylic acid; details: 6510 µM; procedure, shortened: as §1
[7] = Inhibition of pyroglutamylaminopeptidase at a dose of 13.02 mM relative to Pyrrolidin-2-one-CO-Gly-Ile; details: 13020 µM; procedure, shortened: as §1
[8] = Inhibition of pyroglutamylaminopeptidase at a dose of 13.02 mM relative to 2-Oxo-hexahydro-pyrimidine-4-carboxylic acid; details: 13020 µM; procedure, shortened: as §1

Hydrolysis rate [1]	Hydrolysis rate [2]	Hydrolysis rate [3]	Hydrolysis rate [4]	Hydrolysis rate [5]	Hydrolysis rate [6]	Hydrolysis rate [7]	Hydrolysis rate [8]	Compound
0.752	0.889	0.86	0.884					O=C1NCCC(C(=O)O)N1 (configuration not stated)
				0.854	0.533	0.707	0.308	O=C1NCC(C(=O)O)N1 (configuration not stated)
				0.586	0.206	0.333	0.093	O=C1CC[C@@H](C(=O)O)N1 [PIDOLIC ACID]
